Results: ChEMBL document CHEMBL3616456, “Potential of aryl-urea-benzofuranylthiazoles hybrids as multitasking agents in Alzheimer's disease” (Eur J Med Chem, 2015)
pIC50: −log10 of the molar value.

How the values were obtained:
[1] = Antioxidant activity assessed as cupric reducing antioxidant capacity measured after 1 hr; format: physicochemical
[2] = Selectivity index, ratio of IC50 for horse serum butyrylcholinesterase to IC50 for electric eel acetylcholinesterase
Acetylcholinesterase = Acetylcholinesterase (Electrophorus electricus, UniProt O42275); experiment: Inhibition of electric eel acetylcholinesterase using acetylthiocholine iodide as substrate preincubated for 15 mins followed by substrate addition by Ellman's method
Sequence of Acetylcholinesterase (O42275 whole entry): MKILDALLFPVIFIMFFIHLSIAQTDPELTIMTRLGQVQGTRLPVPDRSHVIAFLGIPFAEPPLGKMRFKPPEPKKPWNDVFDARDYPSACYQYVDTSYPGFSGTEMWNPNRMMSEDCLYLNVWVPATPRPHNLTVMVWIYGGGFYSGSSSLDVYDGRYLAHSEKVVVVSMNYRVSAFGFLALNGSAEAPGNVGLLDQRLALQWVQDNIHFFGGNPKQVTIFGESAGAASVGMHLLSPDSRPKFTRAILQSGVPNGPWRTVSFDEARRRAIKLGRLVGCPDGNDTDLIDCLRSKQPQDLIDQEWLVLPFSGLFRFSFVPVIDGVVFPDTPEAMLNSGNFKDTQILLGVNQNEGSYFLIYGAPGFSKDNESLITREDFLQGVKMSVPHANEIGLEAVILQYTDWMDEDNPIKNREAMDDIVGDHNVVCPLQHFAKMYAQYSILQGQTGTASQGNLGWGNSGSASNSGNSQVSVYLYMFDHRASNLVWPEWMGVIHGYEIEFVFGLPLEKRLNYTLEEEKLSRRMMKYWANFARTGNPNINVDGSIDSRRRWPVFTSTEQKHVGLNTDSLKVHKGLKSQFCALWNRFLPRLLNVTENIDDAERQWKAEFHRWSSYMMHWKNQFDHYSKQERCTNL

[3] = Antioxidant activity assessed as ABTS cation radical scavenging activity measured after 6 mins
Cholinesterase = Cholinesterase (Equus caballus, UniProt P81908); experiment: Inhibition of horse serum butyrylcholinesterase using butyrylthiocholine iodide as substrate preincubated for 15 mins followed by substrate addition by Ellman's method
Sequence of Cholinesterase (P81908 whole entry): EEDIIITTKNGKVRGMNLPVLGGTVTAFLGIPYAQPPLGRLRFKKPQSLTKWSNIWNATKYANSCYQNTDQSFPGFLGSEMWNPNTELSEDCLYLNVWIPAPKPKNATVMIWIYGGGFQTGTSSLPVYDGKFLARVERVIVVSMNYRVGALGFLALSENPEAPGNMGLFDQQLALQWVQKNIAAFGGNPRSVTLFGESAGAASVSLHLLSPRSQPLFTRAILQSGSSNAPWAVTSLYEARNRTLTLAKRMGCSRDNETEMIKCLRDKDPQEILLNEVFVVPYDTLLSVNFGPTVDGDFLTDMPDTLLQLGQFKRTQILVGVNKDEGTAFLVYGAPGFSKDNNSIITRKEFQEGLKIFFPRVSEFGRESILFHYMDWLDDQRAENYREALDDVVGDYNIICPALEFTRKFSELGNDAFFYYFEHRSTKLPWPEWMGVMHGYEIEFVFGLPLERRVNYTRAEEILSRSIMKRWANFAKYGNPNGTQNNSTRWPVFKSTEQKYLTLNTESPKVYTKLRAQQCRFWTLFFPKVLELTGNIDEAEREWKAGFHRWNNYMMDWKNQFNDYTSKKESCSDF
Summary of the method: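 Enzyme in 100 mM phosphate buffer pH 8.0 with sample (n-propanol as solvent and control) preincubated 15 min at 25°C. Reaction started with butyrylthiocholine iodide (0.79 mM solution) plus DTNB. Thiolate-DTNB yellow product followed at 412 nm. IC50 taken from inhibition (%) curves at five concentrations: 12.5, 25, 50, 100 and 200 µM.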

[4] = biological target: Cholinesterase (Equus caballus) (UniProt P81908); experiment: Potency index, ratio of donepezil IC50 to compound IC50 for horse serum butyrylcholinesterase
Sequence of Cholinesterase (Equus caballus) (P81908 whole entry): as above

[5] = biological target: Cholinesterase (Equus caballus) (UniProt P81908); experiment: Potency index, ratio of galanthamine IC50 to compound IC50 for horse serum butyrylcholinesterase

COc1ccc(NC(=O)Nc2nc(-c3cc4cc(Br)ccc4o3)cs2)cc1
A0.5 [1]: > 200 µM
Ratio IC50 [2]: 0.95
pIC50 (Acetylcholinesterase): 4.48
pIC50 ([3]; ABTS cation radical): < 3.70
pIC50 (Cholinesterase): 4.51

O=C(Nc1ccc(Cl)cc1)Nc1nc(-c2cc3cc([N+](=O)[O-])ccc3o2)cs1
A0.5 [1]: > 200 µM
Ratio IC50 [2]: 0.87
pIC50 (Acetylcholinesterase): 4.51
pIC50 ([3]; ABTS cation radical): 3.93
pIC50 (Cholinesterase): 4.57

O=C(Nc1ccc(I)cc1)Nc1nc(-c2cc3cc(Br)ccc3o2)cs1
A0.5 [1]: > 200 µM
Ratio IC50 [2]: 6.8
pIC50 (Acetylcholinesterase): 5.19
pIC50 ([3]; ABTS cation radical): < 3.70
pIC50 (Cholinesterase): 4.36

O=C(Nc1cccc(Cl)c1)Nc1nc(-c2cc3ccccc3o2)cs1
A0.5 [1]: > 200 µM
Ratio IC50 [2]: 2.22
pIC50 (Acetylcholinesterase): 5.01
pIC50 ([3]; ABTS cation radical): 4.85
pIC50 (Cholinesterase): 4.67

O=C(Nc1ccc(Cl)cc1)Nc1nc(-c2cc3ccccc3o2)cs1
A0.5 [1]: > 200 µM
Ratio IC50 [2]: 0.91
pIC50 (Acetylcholinesterase): 4.37
pIC50 ([3]; ABTS cation radical): 4.95
pIC50 (Cholinesterase): 4.41

O=C(Nc1ccccc1)Nc1nc(-c2cc3cc([N+](=O)[O-])ccc3o2)cs1
A0.5 [1]: > 200 µM
Ratio IC50 [2]: 0.51
pIC50 (Acetylcholinesterase): 5.35
pIC50 ([3]; ABTS cation radical): 3.74
pIC50 (Cholinesterase): 5.65

O=C(Nc1nc(-c2cc3cc(Br)ccc3o2)cs1)Nc1ccccc1F
A0.5 [1]: > 200 µM
Ratio IC50 [2]: 2.4
pIC50 (Acetylcholinesterase): 5.41
pIC50 ([3]; ABTS cation radical): < 3.70
pIC50 (Cholinesterase): 5.03

O=C(Nc1ccc([N+](=O)[O-])cc1)Nc1nc(-c2cc3cc([N+](=O)[O-])ccc3o2)cs1
A0.5 [1]: > 200 µM
Ratio IC50 [2]: 1.02
pIC50 (Acetylcholinesterase): 4.60
pIC50 ([3]; ABTS cation radical): 4.00
pIC50 (Cholinesterase): 4.59

COc1ccc(NC(=O)Nc2nc(-c3cc4cc([N+](=O)[O-])ccc4o3)cs2)cc1
A0.5 [1]: > 200 µM
Ratio IC50 [2]: 1.44
pIC50 (Acetylcholinesterase): 4.47
pIC50 ([3]; ABTS cation radical): 3.92
pIC50 (Cholinesterase): 4.31

O=C(Nc1nc(-c2cc3cc(Br)ccc3o2)cs1)Nc1ccccc1[N+](=O)[O-]
A0.5 [1]: 122.22 µM
Ratio IC50 [2]: 0.58
pIC50 (Acetylcholinesterase): 5.05
pIC50 ([3]; ABTS cation radical): 3.78
pIC50 (Cholinesterase): 5.29

COc1cccc(NC(=O)Nc2nc(-c3cc4ccccc4o3)cs2)c1
A0.5 [1]: 104.46 µM
Ratio IC50 [2]: 1.22
pIC50 (Acetylcholinesterase): 4.31
pIC50 ([3]; ABTS cation radical): 6.70
pIC50 (Cholinesterase): 4.23

O=c1c(O)c(-c2ccc(O)c(O)c2)oc2cc(O)cc(O)c12 [QUERCETIN]
A0.5 [1]: 1.45 µM
pIC50 ([3]; ABTS cation radical): 5.93

O=C(Nc1ccc([N+](=O)[O-])cc1)Nc1nc(-c2cc3ccccc3o2)cs1
A0.5 [1]: > 200 µM
Ratio IC50 [2]: 0.66
pIC50 (Acetylcholinesterase): 5.28
pIC50 ([3]; ABTS cation radical): 4.72
pIC50 (Cholinesterase): 5.46

O=C(Nc1ccc(F)cc1)Nc1nc(-c2cc3cc([N+](=O)[O-])ccc3o2)cs1
A0.5 [1]: > 200 µM
Ratio IC50 [2]: 1.16
pIC50 (Acetylcholinesterase): 4.39
pIC50 ([3]; ABTS cation radical): 3.91
pIC50 (Cholinesterase): 4.32

O=C(Nc1nc(-c2cc3ccccc3o2)cs1)Nc1ccccc1[N+](=O)[O-]
A0.5 [1]: 100.33 µM
Ratio IC50 [2]: 1.91
pIC50 (Acetylcholinesterase): 4.38
pIC50 ([3]; ABTS cation radical): 4.69
pIC50 (Cholinesterase): 4.10

O=C(Nc1nc(-c2cc3ccccc3o2)cs1)Nc1ccccc1F
A0.5 [1]: 102.43 µM
Ratio IC50 [2]: 1.35
pIC50 (Acetylcholinesterase): 4.51
pIC50 ([3]; ABTS cation radical): 5.58
pIC50 (Cholinesterase): 4.38

O=C(Nc1cccc(F)c1)Nc1nc(-c2cc3ccccc3o2)cs1
A0.5 [1]: 126.52 µM
Ratio IC50 [2]: 0.37
pIC50 (Acetylcholinesterase): 4.31
pIC50 ([3]; ABTS cation radical): 5.34
pIC50 (Cholinesterase): 4.75

O=C(Nc1ccc(Cl)cc1)Nc1nc(-c2cc3cc(Br)ccc3o2)cs1
A0.5 [1]: > 200 µM
Ratio IC50 [2]: 1.66
pIC50 (Acetylcholinesterase): 4.65
pIC50 ([3]; ABTS cation radical): < 3.70
pIC50 (Cholinesterase): 4.43

O=C(Nc1ccccc1)Nc1nc(-c2cc3ccccc3o2)cs1
A0.5 [1]: 132 µM
Ratio IC50 [2]: 0.86
pIC50 (Acetylcholinesterase): 4.61
pIC50 ([3]; ABTS cation radical): 4.55
pIC50 (Cholinesterase): 4.67

O=C(Nc1ccccc1)Nc1nc(-c2cc3cc(Br)ccc3o2)cs1
A0.5 [1]: > 200 µM
Ratio IC50 [2]: 1.5
pIC50 (Acetylcholinesterase): 4.63
pIC50 ([3]; ABTS cation radical): < 3.70
pIC50 (Cholinesterase): 4.46

COc1ccccc1NC(=O)Nc1nc(-c2cc3ccccc3o2)cs1
A0.5 [1]: > 200 µM
Ratio IC50 [2]: 1.33
pIC50 (Acetylcholinesterase): 4.21
pIC50 ([3]; ABTS cation radical): 4.32
pIC50 (Cholinesterase): 4.09

O=C(Nc1ccc(Br)cc1)Nc1nc(-c2cc3cc([N+](=O)[O-])ccc3o2)cs1
A0.5 [1]: > 200 µM
Ratio IC50 [2]: 1.22
pIC50 (Acetylcholinesterase): 4.55
pIC50 ([3]; ABTS cation radical): 3.71
pIC50 (Cholinesterase): 4.46

O=C(Nc1cccc(F)c1)Nc1nc(-c2cc3cc(Br)ccc3o2)cs1
A0.5 [1]: > 200 µM
Ratio IC50 [2]: 1.37
pIC50 (Acetylcholinesterase): 4.53
pIC50 ([3]; ABTS cation radical): < 3.70
pIC50 (Cholinesterase): 4.40

COc1ccc(NC(=O)Nc2nc(-c3cc4ccccc4o3)cs2)cc1
A0.5 [1]: 146.34 µM
Ratio IC50 [2]: 1.42
pIC50 (Acetylcholinesterase): 4.28
pIC50 ([3]; ABTS cation radical): 4.76
pIC50 (Cholinesterase): 4.13

COc1cccc(NC(=O)Nc2nc(-c3cc4cc(Br)ccc4o3)cs2)c1
A0.5 [1]: > 200 µM
Ratio IC50 [2]: 0.47
pIC50 (Acetylcholinesterase): 4.53
pIC50 ([3]; ABTS cation radical): < 3.70
pIC50 (Cholinesterase): 4.86

O=C(Nc1ccc([N+](=O)[O-])cc1)Nc1nc(-c2cc3cc(Br)ccc3o2)cs1
A0.5 [1]: 120.74 µM
Ratio IC50 [2]: 0.65
pIC50 (Acetylcholinesterase): 5.32
pIC50 ([3]; ABTS cation radical): < 3.70
pIC50 (Cholinesterase): 5.51

O=C(Nc1ccc(Br)cc1)Nc1nc(-c2cc3ccccc3o2)cs1
A0.5 [1]: > 200 µM
Ratio IC50 [2]: 1.68
pIC50 (Acetylcholinesterase): 4.48
pIC50 ([3]; ABTS cation radical): < 3.70
pIC50 (Cholinesterase): 4.26

O=C(Nc1ccc(Br)cc1)Nc1nc(-c2cc3cc(Br)ccc3o2)cs1
A0.5 [1]: > 200 µM
Ratio IC50 [2]: 3
pIC50 (Acetylcholinesterase): 4.92
pIC50 ([3]; ABTS cation radical): < 3.70
pIC50 (Cholinesterase): 4.45

COc1ccccc1NC(=O)Nc1nc(-c2cc3cc(Br)ccc3o2)cs1
A0.5 [1]: 92.68 µM
Ratio IC50 [2]: 1.95
pIC50 (Acetylcholinesterase): 4.10
pIC50 ([3]; ABTS cation radical): 4.11
pIC50 (Cholinesterase): 3.81

O=C(Nc1cccc([N+](=O)[O-])c1)Nc1nc(-c2cc3ccccc3o2)cs1
A0.5 [1]: > 200 µM
Ratio IC50 [2]: 0.65
pIC50 (Acetylcholinesterase): 4.39
pIC50 [3]: 5.90
pIC50 (Cholinesterase): 4.57

O=C(Nc1cccc(Cl)c1)Nc1nc(-c2cc3cc(Br)ccc3o2)cs1
A0.5 [1]: > 200 µM
Ratio IC50 [2]: 3.32
pIC50 (Acetylcholinesterase): 5.10
pIC50 ([3]; ABTS cation radical): < 3.70
pIC50 (Cholinesterase): 4.58

O=C(Nc1cccc([N+](=O)[O-])c1)Nc1nc(-c2cc3cc(Br)ccc3o2)cs1
A0.5 [1]: > 200 µM
Ratio IC50 [2]: 4.53
pIC50 (Acetylcholinesterase): 4.76
pIC50 ([3]; ABTS cation radical): 3.80
pIC50 (Cholinesterase): 4.10

Cc1ccc(NC(=O)Nc2nc(-c3cc4cc(Br)ccc4o3)cs2)cc1
A0.5 [1]: > 200 µM
Ratio IC50 [2]: 0.17
pIC50 (Acetylcholinesterase): 4.49
pIC50 ([3]; ABTS cation radical): < 3.70
pIC50 (Cholinesterase): 5.25

Cc1ccc(NC(=O)Nc2nc(-c3cc4ccccc4o3)cs2)cc1
A0.5 [1]: 192.91 µM
Ratio IC50 [2]: 5.41
pIC50 (Acetylcholinesterase): 4.98
pIC50 ([3]; ABTS cation radical): 6.30
pIC50 (Cholinesterase): 4.25

O=C(Nc1ccc(I)cc1)Nc1nc(-c2cc3ccccc3o2)cs1
A0.5 [1]: 133 µM
Ratio IC50 [2]: 1.93
pIC50 (Acetylcholinesterase): 4.67
pIC50 ([3]; ABTS cation radical): 4.21
pIC50 (Cholinesterase): 4.38

O=C(Nc1ccc(I)cc1)Nc1nc(-c2cc3cc([N+](=O)[O-])ccc3o2)cs1
A0.5 [1]: > 200 µM
Ratio IC50 [2]: 0.37
Ratio IC50 [4]: 2.3
pIC50 (Acetylcholinesterase): 5.26
pIC50 ([3]; ABTS cation radical): 4.20
pIC50 (Cholinesterase): 5.69
Ratio IC50 [5]: 8.5

O=C(Nc1ccc(F)cc1)Nc1nc(-c2cc3ccccc3o2)cs1
A0.5 [1]: 110.31 µM
Ratio IC50 [2]: 0.14
pIC50 (Acetylcholinesterase): 4.26
pIC50 ([3]; ABTS cation radical): 5.95
pIC50 (Cholinesterase): 5.13

O=C(Nc1ccc(Cl)c(Cl)c1)Nc1nc(-c2cc3ccccc3o2)cs1
A0.5 [1]: > 200 µM
Ratio IC50 [2]: 1.45
pIC50 (Acetylcholinesterase): 4.28
pIC50 ([3]; ABTS cation radical): < 3.70
pIC50 (Cholinesterase): 4.12

O=C(Nc1ccc(F)cc1)Nc1nc(-c2cc3cc(Br)ccc3o2)cs1
A0.5 [1]: 146.78 µM
Ratio IC50 [2]: 1.81
pIC50 (Acetylcholinesterase): 4.45
pIC50 ([3]; ABTS cation radical): < 3.70
pIC50 (Cholinesterase): 4.19
